Among the data in ChEMBL document CHEMBL4513216, “Probing the Open Global Health Chemical Diversity Library for Multistage-Active Starting Points for Next-Generation Antimalarials” (ACS Infect Dis, 2020) are cytotoxicity values, retold here.

This data set can be described thus: Toxicity liver stage against HepG2, at 10uM. The arrangement: test concentration 10 uM, cell line HepG2-A16-CD81EGFP. The format is cell-based. To be noted: human, HepG2-A16-CD81EGFP cells; read-out: INHIBITION
The gist of the method: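 Uninfected HepG2-A16-CD81EGFP cells, 3 × 10^3 per well, 1536-well, plated on prespotted compound at 10 μM final, parasite-free screening media added to match infected plates; puromycin 10 μM positive, DMSO 0.5% negative; run in parallel with 48 h PbLuc assay at 37 °C, 5% CO2; viability by CellTiter-Glo luminescence, normalized to controls.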
Turning to `OC(CN1CCN(c2ncccn2)CC1)c1cccc(F)c1` (stereo unspecified), the cytotoxicity at 10 µM is 2.4%.

Take `CC(=O)N1CCC(N2CCC(c3nc(C)cc(C)n3)C2)CC1` (stereo unspecified): the cytotoxicity at 10 µM is -7.87%.

Regarding `COCC1CN(Cc2ccc(OC)cc2)Cc2nnn(CC3CC3)c21` (stereo unspecified), the cytotoxicity at 10 µM was -2.47%.

`CC(=O)N1CCCN(C(=O)NCCc2cc(Cl)cc(Cl)c2)CC1`: the cytotoxicity at 10 µM was found to be 4.55%.

As for `CCCc1nc(C(C)(C)NC(=O)C2CC(=O)N(CCOC)C2)no1` (stereo unspecified), the cytotoxicity at 10 µM was -8.12%.

For `CCc1ccc(C(COC)NC(=O)c2ccc(F)c(NC(C)=O)c2)o1` (stereo unspecified), the cytotoxicity at 10 µM is -11.1%.

Consider `CN(Cc1ccccc1)CC(O)Cn1cnc2sccc2c1=O` (stereo unspecified), for which the cytotoxicity at 10 µM was -6.54%.

Consider `CCC(C)NC(=O)CN1CCOCC1` (stereo unspecified), for which the cytotoxicity at 10 µM was -5.74%.

In the case of `Cn1cc(CN2CCC(Cn3cc(-c4ccccc4)nn3)CC2)cn1`, the cytotoxicity at 10 µM worked out at 9.47%.

Take `CC(C)(C(=O)O)S(=O)(=O)c1ccc(Br)cc1`: the cytotoxicity at 10 µM was 4.67%.

Take `c1csc(CN2CCc3c(CNc4nncs4)cncc3C2)c1`: the cytotoxicity at 10 µM was -70.1%.

As for `Cc1ncc(C(=O)N2CC(C(=O)N3CCCCCC3)C2)c(C)n1`, the cytotoxicity at 10 µM came to 6.39%.

For `Cc1cccnc1NC(=O)c1ccc(-n2cncn2)nn1`, the cytotoxicity at 10 µM was -1.52%.

With `CC(=O)N1CCCN(S(=O)(=O)c2cc3ccccc3o2)CC1`, the cytotoxicity at 10 µM was 18.8%.

Take `CNS(=O)(=O)Cc1ccc(CNC(=O)Nc2cccnc2)cc1`: the cytotoxicity at 10 µM is 0.684%.

Consider `Cc1noc([C@@H]2C[C@H](NC(=O)NC3CCCCC3)CN2C)n1`, for which the cytotoxicity at 10 µM stood at 3.23%.

In the case of `CCCn1cc(C(=O)NC(C(=O)O)c2ccccc2C(F)(F)F)c(C)n1` (stereo unspecified), the cytotoxicity at 10 µM is -50.2%.

As for `CC(=O)N1CC(=O)N(c2cccnc2)CC12CCN(Cc1nccs1)C2` (stereo unspecified), the cytotoxicity at 10 µM is 6.85%.

As for `Cc1nc(C2CCCN2C(=O)COCc2ccccc2)no1` (stereo unspecified), the cytotoxicity at 10 µM is -2.66%.

`COC(=O)N1CCCN(C(=O)c2cccc3cccnc23)CC1`: the cytotoxicity at 10 µM worked out at 8.33%.

Take `CCCNC(=O)c1nn(CC)cc1NC(=O)C(C)n1ncc(Cl)c1C` (stereo unspecified): the cytotoxicity at 10 µM was 7.19%.

In the case of `CCS(=O)(=O)N1CCCC2(CCCN2C(=O)c2cn(C)cn2)C1` (stereo unspecified), the cytotoxicity at 10 µM came out at 8.16%.

Consider `O=C(NCc1cccnc1)Nc1ccn(CC(F)F)n1`, for which the cytotoxicity at 10 µM was 1.68%.

As for `CC(=O)NC[C@]1(O)CCN(C(=O)c2ccc(C)c(F)c2)C[C@H]1O`, the cytotoxicity at 10 µM is -2.78%.

Regarding `CCc1ncnc2c1CCN(C(=O)Cc1ccccn1)CC2`, the cytotoxicity at 10 µM was -8.75%.

Take `CCn1nc(C)cc1C(=O)NCc1cc(N(C)C)nc2ccccc12`: the cytotoxicity at 10 µM was determined as 10.6%.

In the case of `Cc1ccc(CN2CC(O)CN(C(=O)C3CC3)CC2=O)cc1` (stereo unspecified), the cytotoxicity at 10 µM was -2.12%.

As to `COC(=O)[C@@H]1Cc2ncn(C)c2CN1S(=O)(=O)Cc1ccccc1`, the cytotoxicity at 10 µM was -0.861%.

On to `O=C(C1CC1)N1CCC2(COCc3cnc(N4CCOCC4)nc32)C1` (stereo unspecified), for which the cytotoxicity at 10 µM worked out at 5.31%.

Regarding `Cc1csc(Nc2nccnc2C2CCCN2C(=O)C(C)C)n1` (stereo unspecified), the cytotoxicity at 10 µM stood at 1.3%.

As for `CC(=O)N1CCN(Cc2cccc3c2sc2ccccc23)CC(O)C1` (stereo unspecified), the cytotoxicity at 10 µM is -12.9%.

As to `Cc1ccc(-c2cc(C(=O)NCCN3CCCS3(=O)=O)[nH]n2)cc1`, the cytotoxicity at 10 µM was -7.57%.

In the case of `CC(NC(=O)N1CCN(c2cccs2)CC1)c1ccncc1` (stereo unspecified), the cytotoxicity at 10 µM was 15.8%.

In the case of `Cc1cccc(N2CCOCC3(C2)CN(c2cnn(C)c2)C(=O)CO3)n1` (stereo unspecified), the cytotoxicity at 10 µM is -0.136%.

On to `COCC1CC2(CCN(S(=O)(=O)C3CC3)CC2)CN1c1ncccn1` (stereo unspecified), for which the cytotoxicity at 10 µM is -2.01%.

Regarding `Cc1cnc(CN2CCN(C(C)c3nc(C)no3)CC2)cn1` (stereo unspecified), the cytotoxicity at 10 µM was 1.81%.

In the case of `CC(C)(C)C(=O)NCc1nccn1CCc1ccccc1`, the cytotoxicity at 10 µM was determined as 3.75%.

For the compound `CC(C)c1noc(C(C)S(=O)(=O)CC(=O)N2CCCC2)n1` (stereo unspecified), the cytotoxicity at 10 µM is 4.23%.

As to `CN1CCN(C2CCN(Cc3nnc(C(C)(C)C)o3)CC2)C1=O`, the cytotoxicity at 10 µM is -16.2%.

Regarding `Cc1noc([C@@H]2CCO[C@@H]3CCN(Cc4nccs4)C[C@@H]32)n1`, the cytotoxicity at 10 µM is -75.8%.

`Cc1nn(C)c(C)c1CN(C)C(C(=O)O)c1ccc(F)cc1F` (stereo unspecified): the cytotoxicity at 10 µM stood at 8.42%.

With `CS(=O)(=O)N1CCC2(CC1)CC(Oc1ccccn1)CO2` (stereo unspecified), the cytotoxicity at 10 µM is -150%.

`O=C(NCCN1CCCC(CO)C1)c1ccc2scnc2c1` (stereo unspecified): the cytotoxicity at 10 µM came out at 8.61%.

On to `Cc1ccc(-c2noc(CN3CCC(N4CCNC4=O)CC3)n2)cc1`, for which the cytotoxicity at 10 µM worked out at 31%.

In the case of `NC(=O)C1CCCN1C(=O)c1cc(C2CC2)nc2ccc(F)cc12` (stereo unspecified), the cytotoxicity at 10 µM worked out at 1.75%.

On to `C[C@H]1CN(C(=O)c2cccnc2)C[C@@]12CCN(CCN1CCCC1)C2=O`, for which the cytotoxicity at 10 µM was -4.71%.

With `COc1cc(N2CC[C@@H](OC)[C@@H]2Cc2ccccc2)ncn1`, the cytotoxicity at 10 µM was -138%.

With `COc1ccc(Cl)cc1CN1CC(n2cccn2)C1`, the cytotoxicity at 10 µM is -1.73%.

With `CC1(C)OCC2(CO1)CN(C(=O)c1ccccc1Br)C2`, the cytotoxicity at 10 µM is -7.31%.

On to `CC(C)(C)C(=O)Cn1nc(C2CC2)cc(C(F)(F)F)c1=O`, for which the cytotoxicity at 10 µM is -8.06%.

Turning to `COc1ccccc1[S+]([O-])CC(=O)NCc1cc(F)cc(F)c1` (stereo unspecified), the cytotoxicity at 10 µM amounted to 24.3%.

As to `CCC(NC(=O)Nc1ccc(OC)c(C)c1)c1noc(C)n1` (stereo unspecified), the cytotoxicity at 10 µM is -12%.

With `CC(C)c1ccc(S(=O)(=O)Cc2nc(N)nc(N(C)C)n2)cc1`, the cytotoxicity at 10 µM was -11.1%.

As for `CN(CCC(=O)N1CCc2sccc2C1)Cc1ccc2c(c1)OCCO2`, the cytotoxicity at 10 µM is -14.8%.

Take `O=C(CN1CCC(c2nnc(C(F)(F)F)o2)CC1)Nc1cccc(Cl)c1`: the cytotoxicity at 10 µM was -1.53%.

In the case of `O=c1[nH]nc2c(N3CCOCC3)nccn12`, the cytotoxicity at 10 µM worked out at 9.73%.

In the case of `CNC(=O)C1CN(C(=O)COc2ccccc2)Cc2cn(C)nc21` (stereo unspecified), the cytotoxicity at 10 µM was -10.4%.

Regarding `CC(C)c1n[nH]c(C2CN(Cc3ncc[nH]3)CCO2)n1` (stereo unspecified), the cytotoxicity at 10 µM stood at 1.95%.

As for `O=S(=O)(Cc1c(F)cccc1F)NCCOc1cccnc1`, the cytotoxicity at 10 µM was -39.7%.

For the compound `COc1ccc(/C=C/CN2CCCC3(C2)CN(C)C(=O)O3)cc1` (stereo unspecified), the cytotoxicity at 10 µM was -2.67%.

`COCc1cncc2c1CCN(Cc1cccnc1)C2`: the cytotoxicity at 10 µM was 3.91%.

Consider `CN1CCC2(CC1)C(=O)N(CC1CC1)c1ccccc12`, for which the cytotoxicity at 10 µM was 3.21%.

`CCn1nc2c(cc1=O)CN(CCCN1CCCC1=O)CC2`: the cytotoxicity at 10 µM is -13.9%.

`COCCCC1CCCN(C(=O)CCc2csc(N)n2)C1` (stereo unspecified): the cytotoxicity at 10 µM is -2.66%.

Regarding `CCCN(CCc1ccccc1)C(=O)c1ccccc1NCC(=O)O`, the cytotoxicity at 10 µM was 7.38%.

For `CC(=O)NCCC(=O)NCc1cc(Br)ccc1OC(F)F`, the cytotoxicity at 10 µM was -6.47%.

For the compound `O=C(O)C1CCCN1c1nc(C2CC2)cc(C(F)(F)F)n1` (stereo unspecified), the cytotoxicity at 10 µM is 7.55%.

Consider `CS(=O)(=O)N1CCOCC2(CCN(C(=O)c3cccnc3)CC2)C1`, for which the cytotoxicity at 10 µM was -10.1%.

Take `Cc1ccc(CN2C[C@@H]3CCN(Cc4cccnc4)C(=O)[C@H]3C2)s1`: the cytotoxicity at 10 µM stood at 0.434%.

With `CSCCC(C)(O)CNC(=O)Nc1ccccc1C` (stereo unspecified), the cytotoxicity at 10 µM was -1.44%.

With `Cc1ccc(S(N)(=O)=O)cc1C(=O)N1CCc2c(ncnc2N(C)C)C1`, the cytotoxicity at 10 µM is -2.71%.

Turning to `O=C(c1ccncc1)N1CCCC1c1cccc(Br)c1` (stereo unspecified), the cytotoxicity at 10 µM was 16.9%.

For the compound `CC(C)(C)CC(=O)NCC(=O)NS(=O)(=O)c1cccnc1`, the cytotoxicity at 10 µM is -3.13%.

Turning to `CCc1cc(N(C)Cc2nonc2C)nc(N(C)C)n1`, the cytotoxicity at 10 µM is -6.32%.

As for `CN1CCN(C(=O)c2cc3sccc3n2Cc2ccc(Cl)cc2)CC1`, the cytotoxicity at 10 µM was determined as 1.05%.

For the compound `Cn1cc(N2CC3(CCN(C(=O)c4cccn4C)CC3)OCC2=O)cn1`, the cytotoxicity at 10 µM was -81.1%.

Consider `Cn1cc(CN2C[C@@H](N3CCCC3=O)[C@H]3OCCC[C@H]32)cn1`, for which the cytotoxicity at 10 µM came to 8.92%.

On to `O=C(Cc1ccsc1)N1CCn2cc(CN3CCCC3)nc2C1`, for which the cytotoxicity at 10 µM is -14.2%.

With `O=C(c1ccccc1F)N(CCCO)S(=O)(=O)c1cccs1`, the cytotoxicity at 10 µM was 4.95%.

Consider `Cc1c(C(C)NC2CCCC2)cnn1-c1ccc(F)cc1F` (stereo unspecified), for which the cytotoxicity at 10 µM turned out to be 4.91%.

With `O=C1CN(c2ccc(C(=O)N3CCc4ccccc43)cn2)CCN1`, the cytotoxicity at 10 µM was 2.66%.

In the case of `CNC(=O)[C@H]1C[C@H]2OCC[C@H]2N(Cc2ccc(C)o2)C1`, the cytotoxicity at 10 µM worked out at 11.8%.

Take `CCOC(=O)CSc1ccc(-c2nc(C)no2)cn1`: the cytotoxicity at 10 µM is -15.2%.

Take `O=C(CCc1nc(Cl)n[nH]1)N1CCC2(CCCN(CC3CCC3)C2=O)C1` (stereo unspecified): the cytotoxicity at 10 µM was -5.3%.

Take `O=C(Cc1ccccn1)N1CCCC(c2nccn2CC2CCC2)C1` (stereo unspecified): the cytotoxicity at 10 µM is -2.11%.

As to `N#Cc1c(N)nc2c(c1C1CCOC1)CCc1cc(O)ccc1-2` (stereo unspecified), the cytotoxicity at 10 µM is 23.4%.

Regarding `COc1ccc(C)cc1CC(=O)NS(=O)(=O)c1ccc(C(N)=O)cc1`, the cytotoxicity at 10 µM is 8%.

`CCCNC(=O)Cc1c(C)nc2c(c1C)c(=O)[nH]n2C`: the cytotoxicity at 10 µM came out at 11.4%.

In the case of `COC(=O)CCCC(=O)N1CCCCC1c1ccc(F)cc1` (stereo unspecified), the cytotoxicity at 10 µM was -42.7%.

As for `Cn1cc(N2C[C@@H]3CN(Cc4ccoc4)C[C@@H]3C2=O)cn1`, the cytotoxicity at 10 µM is -2.93%.

On to `C=C(C)CNC(C)c1ccc(S(C)(=O)=O)c(F)c1` (stereo unspecified), for which the cytotoxicity at 10 µM was found to be 0.563%.

Regarding `COc1ccc(C)cc1C(C)NS(=O)(=O)c1ccc2c(c1)CCC(=O)N2` (stereo unspecified), the cytotoxicity at 10 µM is -33%.

In the case of `O=C(NC1CCC1)c1c2c(N3CCCC3)ncnc2n2ccccc12`, the cytotoxicity at 10 µM was -82.4%.

`CC(C)CC(C)NC1CCN(c2ccc(-c3cscn3)cc2)CC1` (stereo unspecified): the cytotoxicity at 10 µM was -50.6%.

For `CCOCC1CN(S(=O)(=O)CC)Cc2nn(C)cc21` (stereo unspecified), the cytotoxicity at 10 µM is -111%.

Regarding `COc1ccccc1N1CCN(CC(=O)NC(C)c2ccco2)CC1` (stereo unspecified), the cytotoxicity at 10 µM is -2.58%.
